Experimental data reported in ChEMBL document CHEMBL1143415, “Differential fungicidal activities of amphotericin B and voriconazole against Aspergillus species determined by microbroth methodology” (Antimicrob Agents Chemother, 2007).
Values after ≈ are worked out from the molar mass of the structure shown.

How the values were obtained:
[1] = test system: Aspergillus fumigatus; test: Ratio of MFC for Aspergillus fumigatus isolate to MIC for Aspergillus fumigatus isolate; format: functional
How it was run: (§1)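 Per-isolate ratio of the XTT-based MFC (24 h post-wash regrowth, absorbance cutoff 0.01) to the 48 h CLSI M38-A MIC, taken as the median of two replicate experiments. A ratio of ≤4 was counted fungicidal and >4 fungistatic.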

[2] = test system: Aspergillus fumigatus; test: Antifungal activity against Aspergillus fumigatus isolate after 48 hrs by NCCLS M38-A broth microdilution method; format: functional
How it was run: (§2)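 CLSI M38-A broth microdilution. Conidia came from 5–7 d potato dextrose agar slants at 35°C, suspended in saline with 0.025% Tween 20 and counted by hemacytometer. Final inoculum was 0.5×10^4 to 5×10^4 CFU/ml in RPMI 1640 with MOPS, pH 7.0. Final drug ranges: amphotericin B 0.015–16 mg/liter, voriconazole 0.008–8 mg/liter. Plates ran 48 h at 37°C. MIC = lowest concentration with no visible growth. Duplicate plates; experiments done twice.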

[3] = test system: Aspergillus flavus; test: Antifungal activity against Aspergillus flavus isolate after 6 to 8 hrs by microbroth colorimetric XTT method relative to control; format: functional
[4] = test system: Aspergillus flavus; test: Antifungal activity against Aspergillus flavus ATCC MYA-3631 after 24 to 48 hrs by culture-based CFU method; format: functional
How it was run: (§3)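 Done after the 48 h M38-A MIC plates. Clear wells and the 0.5× MIC well were pipetted five times, and 20 μl or 100 μl was subcultured on Sabouraud dextrose agar for 24–48 h at 37°C before CFU counting. MFC = lowest concentration giving no growth for each volume.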

[5] = test system: Aspergillus fumigatus; test: Antifungal activity against Aspergillus fumigatus isolate at 20 CFU infectious rate after 24 hrs by culture-based CFU method; format: functional; how it was run: as §3
[6] = test system: Aspergillus terreus; test: Antifungal activity against Aspergillus terreus ATCC MYA-3633 after 24 hrs by microbroth colorimetric XTT method; format: functional
How it was run: (§4)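 Done after the 48 h M38-A MIC plates. Clear wells and the 0.5× MIC well were aspirated, washed twice with 37°C saline, refilled with fresh RPMI, then incubated 24 h at 37°C. XTT (0.1 mg/ml) with menadione (25 μM), both final, was added for 2 h. A450/630 was read minus background from conidia-free wells. MFC = lowest concentration with absorbance <0.01, a cutoff set by ROC against microscopic growth.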

[7] = test system: Aspergillus flavus; test: Antifungal activity against Aspergillus flavus isolate after 24 hrs by microbroth colorimetric XTT method; format: functional, organism-based; how it was run: as §4
[8] = test system: Aspergillus terreus; test: Antifungal activity against Aspergillus terreus isolate after 24 hrs by microbroth colorimetric XTT method; format: functional, organism-based; how it was run: as §4
[9] = test system: Aspergillus flavus; test: Antifungal activity against Aspergillus flavus isolate after 48 hrs by CLSI M38-A microdilution method; format: functional; how it was run: as §2
[10] = test system: Aspergillus fumigatus; test: Antifungal activity against Aspergillus fumigatus isolate after 24 hrs by microbroth colorimetric XTT method; format: functional, organism-based; how it was run: as §4
[11] = test system: Aspergillus fumigatus; test: Antifungal activity against Aspergillus fumigatus isolate at 100 CFU infectious rate after 24 hrs by culture-based CFU method; format: functional; how it was run: as §3
[12] = test system: Aspergillus fumigatus; test: Antifungal activity against Aspergillus fumigatus ATCC MYA-3626 after 24 to 48 hrs by culture-based CFU method; format: functional; how it was run: as §3
[13] = test system: Aspergillus fumigatus; test: Antifungal activity against Aspergillus fumigatus ATCC MYA-3626 after 48 hrs by CLSI M38-A microdilution method; format: functional
How it was run: (§5)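 CLSI M38-A broth microdilution in RPMI 1640 (L-glutamine, no bicarbonate, 0.165 M MOPS, pH 7.0). Conidia come from potato dextrose agar slants grown 5 to 7 days at 35°C, suspended in saline with 0.025% Tween 20 and counted by hemacytometer. Final inoculum 0.5 × 10^4 to 5 × 10^4 CFU/ml. Twofold dilutions in flat-bottom plates, 37°C for 48 h. MIC is the lowest concentration with no visible growth. Duplicate plates, two experiments.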

[14] = test system: Aspergillus terreus; test: Ratio of MFC for Aspergillus terreus isolate to MIC for Aspergillus terreus isolate; format: functional; how it was run: as §1
[15] = test system: Aspergillus fumigatus; test: Antifungal activity against Aspergillus fumigatus isolate after 6 to 8 hrs by microbroth colorimetric XTT method relative to control; format: functional
[16] = test system: Aspergillus terreus; test: Antifungal activity against Aspergillus terreus isolate at 100 CFU infectious rate after 24 hrs by culture-based CFU method; format: functional; how it was run: as §3
[17] = test system: Aspergillus flavus; test: Antifungal activity against Aspergillus flavus isolate at 20 CFU infectious rate after 24 hrs by culture-based CFU method; format: functional; how it was run: as §3
[18] = test system: Aspergillus flavus; test: Antifungal activity against Aspergillus flavus isolate after 48 hrs by NCCLS M38-A broth microdilution method; format: functional; how it was run: as §2
[19] = test system: Aspergillus fumigatus; test: Antifungal activity against Aspergillus fumigatus ATCC MYA-3626 after 24 hrs by microbroth colorimetric XTT method; format: functional; how it was run: as §4
[20] = test system: Aspergillus flavus; test: Antifungal activity against Aspergillus flavus ATCC MYA-3631 after 48 hrs by CLSI M38-A microdilution method; format: functional; how it was run: as §2
[21] = test system: Aspergillus terreus; test: Antifungal activity against Aspergillus terreus isolate after 48 hrs by CLSI M38-A microdilution method; format: functional; how it was run: as §2
[22] = test system: Aspergillus terreus; test: Antifungal activity against Aspergillus terreus ATCC MYA-3633 after 48 hrs by CLSI M38-A microdilution method; format: functional; how it was run: as §2
[23] = test system: Aspergillus flavus; test: Antifungal activity against Aspergillus flavus isolate at 100 CFU infectious rate after 24 hrs by culture-based CFU method; format: functional; how it was run: as §3
[24] = test system: Aspergillus flavus; test: Antifungal activity against Aspergillus flavus ATCC MYA-3631 after 24 hrs by microbroth colorimetric XTT method; format: functional; how it was run: as §4
[25] = test system: Aspergillus flavus; test: Ratio of MFC for Aspergillus flavus isolate to MIC for Aspergillus flavus isolate; format: functional; how it was run: as §1
[26] = test system: Aspergillus fumigatus; test: Antifungal activity against Aspergillus fumigatus isolate after 48 hrs by CLSI M38-A microdilution method; format: functional; how it was run: as §5
[27] = test system: Aspergillus terreus; test: Antifungal activity against Aspergillus terreus isolate at 20 CFU infectious rate after 24 hrs by culture-based CFU method; format: functional; how it was run: as §3
[28] = test system: Aspergillus terreus; test: Antifungal activity against Aspergillus terreus isolate after 6 to 8 hrs by microbroth colorimetric XTT method relative to control; format: functional
[29] = test system: Aspergillus terreus; test: Antifungal activity against Aspergillus terreus ATCC MYA-3633 after 24 to 48 hrs by culture-based CFU method; format: functional; how it was run: as §3
[30] = test system: Aspergillus terreus; test: Antifungal activity against Aspergillus terreus isolate after 8 hrs by microbroth colorimetric XTT method relative to control; format: functional
[31] = test system: Aspergillus fumigatus; test: Antifungal activity against Aspergillus fumigatus isolate after 8 hrs by microbroth colorimetric XTT method relative to control; format: functional
[32] = test system: Aspergillus flavus; test: Antifungal activity against Aspergillus flavus isolate after 8 hrs by microbroth colorimetric XTT method relative to control; format: functional

Work on C[C@@H](c1ncncc1F)[C@](O)(Cn1cncn1)c1ccc(F)cc1F [VORICONAZOLE] yielded an MFC/MIC ratio [1] of over 16, an MFC90 [2] of 0.25 mg/L (≈ 0.716 µM) and an Activity [3] of 16%. The MFC [4] was 0.5 µg/mL (≈ 1.43 µM), the MFC [5] was 2 µg/mL (≈ 5.73 µM) and the MFC [6] was over 8 µg/mL. It also gave an EC50 [7] of 1.96 µg/mL (≈ 5.61 µM), an MFC [7] of 4 µg/mL (≈ 11.5 µM) and an EC50 [8] of 11.7 µg/mL (≈ 33.5 µM). For the same compound, the MFC [8] was over 8 µg/mL, the MIC [9] was 0.5 µg/mL (≈ 1.43 µM) and the EC50 [10] was 2.34 µg/mL (≈ 6.7 µM). The MFC [10] was over 8 µg/mL, the MFC [11] was over 8 µg/mL and the MFC [12] was over 4 µg/mL. It also gave an MIC [13] of 1 µg/mL (≈ 2.86 µM), an MFC/MIC ratio [14] of 8 and an Activity [15] of 14%. It also gave an MFC [16] of over 8 µg/mL, an MFC [17] of 0.5 µg/mL (≈ 1.43 µM) and an MFC90 [18] of 0.25 mg/L (≈ 0.716 µM). For the same compound, the MFC [19] was over 8 µg/mL, the MIC [20] was 0.5 µg/mL (≈ 1.43 µM) and the MIC [21] was 1 µg/mL (≈ 2.86 µM). The MIC [22] was 0.5 µg/mL (≈ 1.43 µM), the MFC [23] was 1 µg/mL (≈ 2.86 µM) and the MFC [24] was over 4 µg/mL. The MFC/MIC ratio [25] was 4, the MIC [26] was 0.5 µg/mL (≈ 1.43 µM) and the MFC [27] was 8 µg/mL (≈ 22.9 µM). It also gave an Activity [28] of 36% and an MFC [29] of 2 µg/mL (≈ 5.73 µM).
Work on C[C@@H]1[C@H](O)[C@@H](C)/C=C/C=C/C=C/C=C/C=C/C=C/C=C/[C@H](O[C@@H]2O[C@H](C)[C@@H](O)[C@H](N)[C@@H]2O)C[C@@H]2O[C@](O)(C[C@@H](O)C[C@@H](O)[C@H](O)CC[C@@H](O)C[C@@H](O)CC(=O)O[C@H]1C)C[C@H](O)[C@H]2C(=O)O [AMPHOTERICIN B] yielded an MFC/MIC ratio [1] of 2, an Activity [30] of 3% and an Activity [31] of 16%. The MFC [4] was 1 µg/mL (≈ 1.08 µM), the MFC [5] was 1 µg/mL (≈ 1.08 µM) and the MFC [6] was over 16 µg/mL. The EC50 [7] was 1.1 µg/mL (≈ 1.19 µM), the MFC [7] was 2 µg/mL (≈ 2.16 µM) and the Activity [32] was 3%. For the same compound, the EC50 [8] was 9.55 µg/mL (≈ 10.3 µM), the MFC [8] was over 16 µg/mL and the MIC [9] was 1 µg/mL (≈ 1.08 µM). It also gave an EC50 [10] of 0.95 µg/mL (≈ 1.03 µM), an MFC [10] of 1 µg/mL (≈ 1.08 µM) and an MFC [11] of 2 µg/mL (≈ 2.16 µM). The MFC [12] was 1 µg/mL (≈ 1.08 µM), the MIC [13] was 1 µg/mL (≈ 1.08 µM) and the MFC/MIC ratio [14] was 16. It also gave an MFC [16] of over 16 µg/mL, an MFC [17] of 1 µg/mL (≈ 1.08 µM) and an MFC [19] of 1 µg/mL (≈ 1.08 µM). For the same compound, the MIC [20] was 1 µg/mL (≈ 1.08 µM), the MIC [21] was 2 µg/mL (≈ 2.16 µM) and the MIC [22] was 2 µg/mL (≈ 2.16 µM). The MFC [23] was 2 µg/mL (≈ 2.16 µM), the MFC [24] was 2 µg/mL (≈ 2.16 µM) and the MFC/MIC ratio [25] was 2. The MIC [26] was 1 µg/mL (≈ 1.08 µM), the MFC [27] was over 16 µg/mL and the MFC [29] was over 2 µg/mL.
